Bioassay records (PubChem)
p47phox inh: p47phox/p22phox peptide binding inhibitors, primary screen, biochemical, uHTS, NADPH oxidase regulatory subunit; fluorescence polarization, 2 h; inhibition, % at 24.7 µM; 220,000 compounds, 0.53% hits; AID 1274, 2008;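 also: 0% = p47phox with labelled peptide and 100% = labelled peptide alone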
eIF4E 4G PPI: eIF4E–eIF4G protein interaction inhibitors, primary screen, biochemical, uHTS, TR-FRET, eIF4GI fragment; Eukaryotic translation initiation factor 4E (Mus musculus) + Eukaryotic translation …; TR-FRET eIF4E-eIF4GI(517-606) binding, 2 h; inhibition, % at 21.7 µM; 220,000 compounds, 0.37% hits; AID 782, 2007;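 also: 0% = full FRET control wells and 100% = background wells lacking eIF4GI fragment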
RBBP9 inh: human RBBP9 inhibitors, primary screen, biochemical, fluorescence polarization, FP-Rh probe, HTS | recombinant RBBP9 | Serine hydrolase RBBP9 (Homo sapiens), O75884 | inhibition, % at 7.94 µM | 220,000 compounds, 0.2% hits;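 active = inhibition above the campaign mean of all tested compounds plus 3 SD, cut at about 14% in these data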;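 also: plate controls were DMSO wells with RBBP9 for no effect and wells lacking RBBP9 protein for full effect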
Target sequence (O75884 whole entry, looked up): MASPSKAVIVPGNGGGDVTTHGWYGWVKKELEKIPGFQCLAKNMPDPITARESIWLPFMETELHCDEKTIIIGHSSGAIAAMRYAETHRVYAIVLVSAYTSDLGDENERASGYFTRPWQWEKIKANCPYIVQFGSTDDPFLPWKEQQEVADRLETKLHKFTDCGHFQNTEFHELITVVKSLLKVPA
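Measured by: FP readout at 525/598 nm; material: recombinant human RBBP9; also added: Serine-hydrolase probe FP-Rh, 375 nM pre-mixing; medium: Tris buffer pH 8.0, NaCl, Pluronic; replication: one well per compound; doses: one concentration, 7.94 µM nominal, 0.794% DMSO; timing: preincubation 30 min plus labeling 45 min at 25 °C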
14-3-3 Bad PPI: inhibitors of 14-3-3 zeta/Bad binding, primary screen, biochemical, TR-FRET, bovine 14-3-3 zeta. TR-FRET 14-3-3zeta/Dy647-pBad peptide displacement, 1 h. 220,000 compounds, 0.71% hits. AID 781, 2007. 14-3-3 protein zeta/delta (Bos taurus), P63103. inhibition, % at 21.7 µM;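 active = inhibition above about 70%, limit read from the data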;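 also: 0% = full 14-3-3 plus peptide FRET controls and 100% = background without 14-3-3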
Target sequence (P63103 whole entry, looked up): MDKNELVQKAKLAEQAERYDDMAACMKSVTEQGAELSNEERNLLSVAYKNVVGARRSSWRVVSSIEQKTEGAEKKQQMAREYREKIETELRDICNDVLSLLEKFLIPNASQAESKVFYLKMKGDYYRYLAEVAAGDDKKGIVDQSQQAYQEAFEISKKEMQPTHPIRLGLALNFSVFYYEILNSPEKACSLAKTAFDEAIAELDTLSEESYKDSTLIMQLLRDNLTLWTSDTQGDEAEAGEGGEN
WT yeast gro inh: growth inhibition of WT strain, primary screen, mitochondrial fusion inhibitor project, WT and mutant strains, chemical genetic; mitochondrial fusion phenotypic screen; inhibition, % at 10 µM; 190,000 compounds, 2.1% hits; in the data active = inhibition above about 58%; tested in S. cerevisiae
EBV gp42 block: Epstein-Barr virus gp42 inhibitors, primary screen, biochemical, uHTS, fluorescence polarization; Fluorescence polarization binding assay, mP read-out; inhibition, % (tested at 21.74 µM); 220,000 compounds, 0.42% hits; AID 1085, 2008; in the data active = inhibition above about 50%
* hit, by the source's call; · = no result given; [ ] = another dose, or the depositor's remark. Sampled rows, rich in hits. Any-hit rate of the full collection: about 3.7%.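 The calls were made as follows, unless noted: active = inhibition above about 30% (limit read from the data); inactive = the rest.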

SMILES | p47phox inh | eIF4E 4G PPI | RBBP9 inh | 14-3-3 Bad PPI | WT yeast gro inh | EBV gp42 block
CC(=O)N1CCCC1(C(=O)O)c1ccccc1 (configuration not stated) | -5 | -4 | -9 | 1 | · | -3
Cc1noc(C)c1S(=O)(=O)Nc1ccc(C(=O)NC2CCCCC2C)cc1 (configuration not stated) | 2 | 1 | -8 | 85* | -21 | -16
CCSc1nnc(NC(=O)COc2ccc3ccccc3c2)s1 | -2 | -13 | -4 | 7 | 84* | 4
COc1ccc(N(CC(=O)NCc2ccccc2)C(=O)CCC(=O)Nc2cc(C)ccn2)c(OC)c1 | -2 | 88* | 2 | 0 | · | -6
OCCNc1nc(Nc2ccccc2)nc2ccccc12 | 5 | -1 | -4 | 46 | 28 | 1
COc1cccc(CN2CCN(C(=O)CC(C)C)CC2)c1 | -7 | 2 | 8 | 34 | -12 | -21
CC1CCCCC12NC(=O)N(CC(=O)Nc1ccccc1N1CCOCC1)C2=O (configuration not stated) | -2 | 2 | -7 | -9 | -12 | 7
CCN(CC)CC(=O)c1ccc(-c2ccccc2)cc1 | -7 | 7 | -3 | 38 | -9 | -8
CCCCNC(=O)COC(=O)c1ccc(N(C)C)cc1 | 0 | 3 | -5 | -2 | -15 | 2
CC(C)(C)c1ccc(NC(=O)Nc2ccc3ccccc3n2)cc1 | -4 | -6 | -5 | 1 | · | -12
O=C(NNc1cccc([N+](=O)[O-])c1)/C(=C\c1cccnc1)NC(=O)c1ccccc1 | -10 | 0 | 2 | -1 | · | -5
O=C(Nc1ccc(N2CCOCC2)cc1)Nc1ccc2nc(-c3ccco3)c(-c3ccco3)nc2c1 | -26 | -15 | 0 | 4 | -39 | -9
CNc1c(N)n(Cc2ccccc2)c(=O)[nH]c1=O | -7 | -2 | 3 | 14 | -10 | 50*
CC1(C)Cc2c(c(-c3ccco3)nc3sc4c(NCCCO)ncnc4c23)CO1 | -18 | -3 | -10 | 1 | · | -13
Cc1ccc(-n2cc(CN3CCN(Cc4nccn4C)CC3)c(-c3cccc(C)c3)n2)cc1 | -14 | 0 | -8 | -8 | 66* | -16
CCOC(=O)c1cc(-c2ccc(/C=C3/C(=O)NC(=O)C(C#N)=C3C)o2)ccc1Cl | 3 | 59*[fluorescence artefact?] | 1 | 77*[fluorescence artefact?] | -22 | 106*
Cc1c(CN2CCC(CO)(CCOc3ccccc3)CC2)[nH]c2c(Cl)cccc12 | -13 | 1 | -1 | -4 | 93* | 44
Oc1ccccc1CN1CCC(C(O)(c2ccccc2)c2ccccc2)CC1 | 3 | 1 | 0 | 14 | 9 | 8
CCn1nc(C)c(NC(=O)/C=C/c2ccc(OC)c(COc3ccc(Cl)cc3Br)c2)c1C | 71* | 15 | -10 | 77* | -11 | 16
C#CCOC(=O)/C(=C/C=C/c1ccccc1)NC(=O)c1ccccc1 | -4 | 14 | -8 | 0 | 11 | 61*
O=C(Nc1ccccc1)c1sccc1Oc1ccc([N+](=O)[O-])cc1F | 1 | 6 | 5 | -19 | 13 | -6
O=C(Nc1cccc2ccccc12)/C(=C/c1ccc([N+](=O)[O-])cc1)NC(=O)c1ccccc1 | -5 | 5 | 1 | -5 | -3 | -16
CC(=O)Oc1ccc2c(c1)O/C(=C\c1ccncc1)C2=O | -22 | 3 | -10 | -13 | · | 77*
COc1ccc(NC(=O)CSc2ccccn2)cc1OC | -10 | -3 | -6 | 72* | 16 | -12
CN1CCS/C1=C/C=C1\SC(=S)N(CC(=O)O)C1=O | -101 | 4 | -5 | 2 | -4 | -310
SMILES | p47phox inh | eIF4E 4G PPI | RBBP9 inh | 14-3-3 Bad PPI | WT yeast gro inh | EBV gp42 block
CCc1cc(=O)oc2cc(C)cc(O)c12 | -16 | 2 | -5 | -7 | 13 | -7
CCCN(CCC)S(=O)(=O)c1ccc(C(=O)OCCN2C(=O)c3cccc4c(N5CCOCC5)ccc(c34)C2=O)cc1 | -83 | 31*[fluorescence artefact?] | -6 | 1 | -4 | 135*
Nc1nc(-c2cccnc2)nn1C(=O)COc1ccccc1 | -9 | 3 | -4 | -4 | -38 | -31
CCc1ccc(NC(=S)N(Cc2ccccc2)Cc2ccccn2)cc1 | -11 | -1 | 7 | -22 | 68* | -24
O=C(CNC(=O)c1ccc2ccccc2c1)OCC(=O)N1CCN(S(=O)(=O)c2ccc3ccccc3c2)CC1 | -9 | 6 | -14 | -11 | -1 | -24
COC(=O)c1c(NC(NC(=O)C(C)(C)C)C(Cl)(Cl)Cl)sc2c1CCC2 (configuration not stated) | -21 | 7 | -2 | -2 | 71* | 15
CC(C)CCn1nnnc1C(c1ccc(F)cc1)N1CCN(C(=O)c2ccco2)CC1 (configuration not stated) | -1 | 8 | 2 | 83* | 11 | -5
O=C(NCc1cn(-c2ccccc2)nc1-c1ccccc1)c1cccc([N+](=O)[O-])c1 | -8 | 3 | -15 | -3 | 20 | 8
Cc1nc2ccccc2c(=O)n1NC(=O)c1cc(Br)ccc1Cl | 0 | -7 | -9 | -7 | · | 9
Nc1cc(Oc2cccnc2)cc([N+](=O)[O-])c1 | 4 | 4 | -6 | 89* | 6 | 3
S=C1NC(C23CC4CC(CC(C4)C2)C3)=CC(c2ccc3c(c2)OCO3)N1 (configuration not stated) | 2 | -1 | -10 | -17 | 77* | -20
COc1cc(/C=N\NC(=O)c2ccc(C)nc2)ccc1OC(=O)c1ccc2c(c1)OCO2 | -94 | 6 | -6 | 74* | 14 | -18
CCOC(=O)c1ccc2[nH]c3c(c2c1)CCCC3O (configuration not stated) | 48* | -3 | -4 | -24 | -10 | 14
COc1cc(CO)ccc1Oc1nc2ccccc2n2cnnc12 | 6 | -1 | -15 | -9 | · | -3
O=C(O)CC1(O)C(=O)N(Cc2ccccc2)c2ccccc21 (configuration not stated) | -9 | -1 | -11 | -6 | -10 | -10
Cc1ccc(-c2csc(NC(=O)c3ccc(-c4ccccc4)cc3)n2)o1 | -12 | 2 | -32 | -21 | 77* | -14
CNC(=S)NNC(=O)c1sccc1OCc1ccc(Cl)cc1Cl | -9 | 6 | -4 | 3 | 12 | -16
Cc1ccc(CSc2nnc(C)c(=O)[nH]2)cc1 | 67* | 2 | -3 | -6 | 5 | -14
O=C1/C(=C\c2ccco2)SC(=S)N1c1ccc(O)cc1 | -21 | -2 | 2 | 2 | 6 | -11
CN(C)c1ncc(C2=C(Cl)C(=O)C(N3CCCC3)=C(Cl)C2=O)s1 | 1 | 53*[fluorescence artefact?] | 12 | 79*[fluorescence artefact?] | -10 | -37
COc1cccc(/C=N/NC(=O)c2ccccc2NC(=O)c2ccco2)c1OC | -2 | -1 | -5 | 3 | · | 2
